# Experimental data taken from ChEMBL document CHEMBL1155640, “Guaiane dimers and germacranolide from Artemisia caruifolia” (J Nat Prod, 2000).
# Calls of active or inactive are those of the source. The rule behind the calls is not given here.
# Key:
# Protease = Protease (Human immunodeficiency virus 1, UniProt Q9YQ12); experiment: Inhibition of HIV1 protease
# In short: (§1)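 Commercial HIV protease assay kit, with inhibition calculated by a previously reported method. Compounds were screened at 100 µg/mL. IC50 was taken from concentration-dependent inhibition. Acetyl pepstatin served as positive control.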
# [1] = test system: Human immunodeficiency virus 1; experiment: Antiviral activity against HIV1 in human MT4 cells assessed as inhibition of viral-induced cytopathic effect at 500 ug/mL; assay type: functional, organism-based
# [2] = molecular target: Protease (Human immunodeficiency virus 1) (UniProt Q9YQ12); experiment: Inhibition of HIV1 protease at 100 ug/mL; in short: as §1
# [3] = test system: Human immunodeficiency virus 1; experiment: Antiviral activity against HIV1 in human MT4 cells assessed as inhibition of viral-induced cytopathic effect at 250 ug/mL; assay type: functional, organism-based
# Chain of Protease (Human immunodeficiency virus 1) (Q9YQ12 as listed by the source): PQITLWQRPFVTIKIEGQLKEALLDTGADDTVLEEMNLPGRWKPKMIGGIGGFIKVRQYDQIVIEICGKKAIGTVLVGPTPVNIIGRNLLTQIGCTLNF
# Chain of Protease (Q9YQ12 whole entry): as the sequence (Q9YQ12 as listed by the source) above
SMILES,inhibition [2] [%],other results
C/C1=C/[C@H]2OC(=O)[C@H](C)[C@H]2CC[C@]2(C)O[C@H]1C[C@H]2O,22,
C[C@@H]1C(=O)O[C@@H]2C3=C([C@H]4C(=O)[C@]3(C)[C@@H]3[C@H](O)C5=C([C@H]6OC(=O)[C@@H](C)[C@@H]6CC[C@]5(C)O)[C@@]43C)[C@@](C)(O)CC[C@@H]12,22,
CC1=C2[C@H]3OC(=O)[C@H](C)[C@@H]3CC[C@@](C)(O)[C@@H]2[C@H]2[C@H]3C[C@]4(C)O[C@@]5(C)CC[C@H]6[C@H](C)C(=O)O[C@@H]6[C@@]4([C@@H]35)[C@@H]12,22,
CC1=C[C@H]2[C@H]3[C@H](C(C)=C4[C@H]5OC(=O)[C@@H](C)[C@@H]5CC[C@](C)(O)[C@@H]43)[C@@]13[C@@H]2[C@@](C)(O)CC[C@H]1[C@H](C)C(=O)O[C@@H]13,22,Activity [3]: Active

# Further lines, with some results ahead:
inhibition [2] [%],SMILES,other results
22,CC1=C2[C@H]3OC(=O)[C@@H](C)[C@@H]3CC[C@](C)(O)[C@@H]2[C@H]2[C@H]3C(=O)[C@H](C)[C@]4([C@@H]3[C@@](C)(O)CC[C@H]3[C@H](C)C(=O)O[C@@H]34)[C@@H]12 [CARUIFOLIN B],IC50 (Protease): 293 µM; Activity [1]: Active
22,CC1=C2[C@H]3OC(=O)[C@@H](C)[C@@H]3CC[C@](C)(O)[C@@H]2[C@H]2[C@H]3C[C@]4(C)O[C@@]5(C)CC[C@H]6[C@H](C)C(=O)O[C@@H]6[C@@]4([C@@H]35)[C@@H]12,
22,C=C1[C@@H](O)[C@@H]2[C@H]3[C@H](C(C)=C4[C@H]5OC(=O)[C@@H](C)[C@@H]5CC[C@](C)(O)[C@@H]43)[C@@]13[C@@H]2[C@@](C)(O)CC[C@H]1[C@H](C)C(=O)O[C@@H]13,
22,CC1=C2[C@H]3OC(=O)[C@@H](C)[C@@H]3CC[C@](C)(O)[C@@H]2[C@H]2[C@@H]3[C@@H]4[C@]5([C@H]6OC(=O)[C@@H](C)[C@@H]6CC[C@]4(C)O[C@@]5(C)[C@H]3O)[C@@H]12,
